TAAR1 agonist – agonists of human TAAR1; Q96RJ0; CHO RD-HGA16 TAAR1, Fluo-8 calcium fluorescence; vehicle wells 0%, saturating PEA agonist 100%; activation, % at 3 µM; 0.99% of 360,000 active;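 active = activation above the mean activation of all test compounds in the run plus 3 SD, cut at about 38% in these data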
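Assay system: CHO-derived RD-HGA16 cells with stable Gα16 and human TAAR1; timing: 17-24 h seeding, 75 min 37 °C dye, 30 min RT; read-out: % activation from peak over basal fluorescence ratio, DMSO-to-PEA scaled; measured by: kinetic Fluo-8 calcium fluorescence; benchmarks: low control DMSO, high control PEA (EC100); doses: 3 µM single concentration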
m5-HT2A agonist – activates the mouse 5-HT2A serotonin receptor; activation, % at 7.6 µM; 0.66% of 360,000 active; CHO-K1 mHTR2A beta-arrestin complementation, luminescence; percent of 30 µM serotonin response;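 active = activation above a run cutoff, the mean activation of all tested compounds plus 3 SD, cut at about 14% in these data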
Target sequence (P35363 whole entry, looked up): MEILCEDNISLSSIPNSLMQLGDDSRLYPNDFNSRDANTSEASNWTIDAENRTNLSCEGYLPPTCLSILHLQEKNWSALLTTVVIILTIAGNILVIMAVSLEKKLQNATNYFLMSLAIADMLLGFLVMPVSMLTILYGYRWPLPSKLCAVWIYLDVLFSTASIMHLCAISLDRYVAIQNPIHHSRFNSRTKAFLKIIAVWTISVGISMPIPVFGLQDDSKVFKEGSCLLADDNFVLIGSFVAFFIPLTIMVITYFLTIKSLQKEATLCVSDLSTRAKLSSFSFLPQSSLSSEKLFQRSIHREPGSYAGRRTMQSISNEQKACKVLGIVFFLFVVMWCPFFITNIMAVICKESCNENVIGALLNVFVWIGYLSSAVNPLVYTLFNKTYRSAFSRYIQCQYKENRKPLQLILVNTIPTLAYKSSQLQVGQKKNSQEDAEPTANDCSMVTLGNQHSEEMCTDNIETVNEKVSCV
M1 ag – agonists of human M1 muscarinic receptor. 0.33% of 360,000 active. AID 588814. CHO-K1 hM1, Fluo-8 calcium fluorescence, agonist mode; 0% DMSO, 100% acetylcholine EC100. activation, % at 3 µM. P11229;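 active = activation above the run's mean compound activation plus 3 SD, cut at about 16% in these data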;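 note: peak over basal fluorescence ratio within a 140 s kinetic read after compound addition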
CHRM1 antagonist – antagonists of human M1 muscarinic receptor | P11229 | CHO-K1 hM1, Fluo-8 calcium fluorescence, ACh EC80 antagonist | inhibition, % at 3 µM | 1.3% of 360,000 active | AID 588852;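 active = percent inhibition above its own plate's cutoff, namely the mean of that plate's compound wells plus 3 SD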;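 note: peak over basal fluorescence ratio during 140 s after agonist addition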
M1 PAM – human CHRM1 positive allosteric modulation | P11229 | CHO-K1 hM1, Fluo-8 calcium fluorescence, ACh EC20; 0% = ACh EC20, 100% = maximal ACh | activation, % at 3 µM | 0.088% of 360,000 active | AID 588819; in the data active = activation above about 19%, passing the limit was not always enough
TAAR1 antagonist – human TAAR1 antagonism | CHO RD-HGA16 TAAR1, Fluo-8 calcium fluorescence, antagonist | inhibition, % at 3 µM | 1.5% of 360,000 active | AID 624466;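 active = inhibition above a per-plate cutoff, the mean inhibition of test compounds on that plate plus 3 SD, cut at about 49% in these data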
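Test system – hTAAR1-expressing CHO RD-HGA16 cells, Gα16-coupled · Reagent – β-PEA at EC80 concentration, post-compound challenge · Compound dosing – 3 µM, single point · Timing – 140 s kinetic read after compound, 140 s after agonist · Detection – Fluo-8 intracellular calcium dye fluorescence, real-time kinetic reads · Control set – DMSO and EC80 PEA controls · Repeats – n of 1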
MOR ag counter – OPRM1 agonism in mouse HTR2A counterscreen; shares compounds with m5-HT2A agonist; U2OS OPRM1 beta-arrestin PathHunter, luminescence; DMSO 0%, DAMGO 9.3 µM 100%; activation, % at 9.3 µM; 5.3% of 2,300 active;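 active = mean activation above the mean of DMSO-only wells plus 3 SD, cut at about 0.5% in these data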
HTR2A ag conf – confirmation of mouse HTR2A serotonin receptor agonists | CHO-K1 PathHunter beta-arrestin recruitment, luminescence; DMSO 0%, 30 µM serotonin 100% | 19% of 2,300 active | AID 624381 | activation, % at 7.6 µM | shares compounds with m5-HT2A agonist;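 active = mean activation across triplicates above the hit threshold derived in the original primary screen, cut at about 15% in these data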
Hits are given with their value; - = inactive; . = not tested or not shown. An excerpt weighted towards active compounds, which were near 3.9% of everything screened.

SMILES	TAAR1 agonist	m5-HT2A agonist	M1 ag	CHRM1 antagonist	M1 PAM	TAAR1 antagonist	MOR ag counter	HTR2A ag conf
CC1CN=C(NC(=O)c2cccc([N+](=O)[O-])c2)S1 (stereo unspecified)	-	-	-	-	-	-	.	.
COCCCNC(=O)CN1C(=O)CSc2ncccc21	-	18.0	-	-	-	-	-	-
Cc1cccc(N2CCN(C(=S)Nc3ccc4nc(N5CCOCC5)cc(C)c4c3)CC2C)c1 (stereo unspecified)	-	16	-	-	-	-	-	-
CN(CC(=O)Nc1ccc(F)cc1)C(=O)CN1C(=O)NC2(CCCC2)C1=O	-	20	-	-	-	-	-	-
CN(C)S(=O)(=O)c1ccc(NC(=O)Cn2nc(-c3ccc4c(c3)OCCO4)ccc2=O)cc1	-	14.7	-	-	-	-	-	-
COc1ccc(CC2(CO)CCN(Cc3cc4ccccc4o3)CC2)cc1	-	39.6	-	-	-	-	-	65.5
CC(=O)Nc1cccc(N=NN2CCCCC2)c1	-	-	-	-	-	-	.	.
Cc1cccc(N2C(=O)CS/C2=N\NC(=O)c2ccc(Br)cc2)c1C	-	15.3	-	-	-	-	-	-
CC(C)[C@H](NC(=O)N1c2ccccc2NC(=O)[C@@H]1C(C)C)C(=O)N1CCC[C@H]1C(=O)O	-	-	-	-	-	-	.	.
CCCCCNC(=O)[C@@H]1CSC2c3ccccc3C(=O)N21 (stereo partly specified)	-	-	-	-	-	-	.	.
Cc1ccc(/C=N/NC(=O)CN2C(=O)CSc3ccccc32)o1	-	20	-	-	-	-	-	-
O=C(NCc1nc2ccccc2[nH]1)C1=C[C@H](c2ccccc2)C[C@H](OCc2ccc(CO)cc2)O1	-	-	-	-	-	-	.	.
C=CCNC(=O)O/N=C/c1csc([N+](=O)[O-])c1	-	17.0	-	-	-	-	-	-
C=C(C(=O)c1ccccc1)C(CC(=O)c1ccccc1)c1ccccc1 (stereo unspecified)	-	-	-	-	-	-	.	.
O=C(NC(=S)Nn1cnc2c(cnn2-c2ccccc2)c1=O)c1ccc(Cl)cc1	-	42	-	-	-	-	-	-
O=C(CC1(O)C(=O)Nc2ccccc21)c1ccccc1O (stereo unspecified)	-	20.7	-	-	-	-	-	-
CC1=C(C(=O)N2CCCCCC2)CC(CC(=O)NC2CCCC2)C(=O)N1Cc1ccc(C(C)(C)C)cc1 (stereo unspecified)	-	15	.	.	.	-	-	-
COc1ccc(OC)c(S(=O)(=O)NCC2CCN(C(=O)C(=O)c3cc4ccccc4o3)CC2)c1	-	.	.	.	.	-	.	.
CCc1cc[n+](C(C(=S)Nc2cccc(C)c2)=C([O-])c2ccc(C)c([N+](=O)[O-])c2)cc1	-	14.6	-	-	-	-	-	-
O=C(Nc1ccccc1)C(=O)Nc1cccnc1	-	22	-	-	-	-	-	-
CC(C)(C)c1ccc(CC(=O)N2CCC2(C)C(=O)NS(=O)(=O)c2cccc(OC(F)F)c2)cc1 (stereo unspecified)	-	16	-	-	-	-	-	-
CCn1nnnc1NCc1ccc(SC)cc1	-	-	-	-	-	-	.	.
CC[n+]1ccccc1/C=C1\Sc2ccc(C)cc2N1C	-	-	-	-	-	-	.	.
CCOC(=O)CN1C(=O)N[C@@H](c2cccc(C(F)(F)F)c2)[C@H](C(C)=O)[C@H]1C	-	18	-	-	-	-	-	-
NC(=O)c1nc(C(=O)N2CCN(c3ccccc3)CC2)c2ccccc2n1	-	18	-	-	-	-	-	-
SMILES	TAAR1 agonist	m5-HT2A agonist	M1 ag	CHRM1 antagonist	M1 PAM	TAAR1 antagonist	MOR ag counter	HTR2A ag conf
COc1ccc(C2CC(c3ccccc3)=NN2C(=O)COC(=O)C2(C)CC2(Cl)Cl)cc1 (stereo unspecified)	-	-	-	-	-	-	.	.
COc1cc(CNCc2ccccc2)cc(Cl)c1OC	-	-	-	-	-	-	.	.
CC(C)[C@H](NC(=O)OC(C)(C)C)c1cc(C(=O)N[C@@H](C)c2ccccc2)c(N)s1	-	-	.	.	.	-	.	.
COc1ccc(NC(=O)N(C)C[C@H]2OCc3cn(nn3)CCCC(=O)N([C@H](C)CO)C[C@@H]2C)cc1	-	.	.	.	.	-	.	.
CN(CC(=O)Nc1ccccc1Br)C(=O)c1cc2c(s1)CCCCC2	-	17	-	-	-	-	-	-
NC(=O)C1CCN(C(=O)CNC(=O)c2ccc(F)cc2)CC1	-	-	-	-	-	-	.	.
CCc1cccc(C)c1NC(=S)NCc1cccn1C	-	-	-	-	-	-	.	.
CCCC(=O)Nc1nc(-c2ccc3c(c2)OCCO3)cs1	-	16	-	-	-	-	-	-
COc1ccccc1N1CCN(C(=O)c2cccc(NC3=NC4CS(=O)(=O)CC4S3)c2)CC1 (stereo unspecified)	-	24	-	-	-	-	-	-
CC(O)(c1ccc(F)c(F)c1)c1nc(-c2cccc(C#N)c2)cs1 (stereo unspecified)	-	-	-	-	-	-	.	.
COc1cccc(N2CCN(C(=O)c3ccc(=O)oc3)CC2C)c1 (stereo unspecified)	-	21.5	-	-	-	-	-	-
Cc1ccc(NC(=S)NNC(=O)c2cccc([N+](=O)[O-])c2)cc1Cl	-	-	-	-	-	-	.	.
CC(Sc1ccccc1)C(=O)Nc1cccc(N(C)S(C)(=O)=O)c1 (stereo unspecified)	-	16.8	-	-	-	-	-	-
COCC(C)NC(=O)c1nn(Cc2ccccc2)c(=O)c2ccccc12 (stereo unspecified)	-	-	-	-	-	-	.	.
OCC[C@@H]1C[C@H](O)[C@@H](O)[C@@]2(OCCCc3cc(C(F)(F)F)ccc32)O1	-	14.7	-	-	-	-	-	-
Nc1c(C(=O)Nc2cccc(F)c2)nnn1-c1ccc2c(c1)OCCO2	-	15.0	-	-	-	-	-	-
CC(=O)N1N=C(c2c(-c3ccccc3)c3cc(C)ccc3[nH]c2=O)CC1c1ccco1 (stereo unspecified)	-	-	-	-	-	-	.	.
CCC(=O)Nc1cc2nn(-c3ccc(OC)cc3)nc2cc1C	-	-	-	-	-	-	.	.

Assay outcomes as filed in PubChem.
